Source: ChEMBL document CHEMBL4118245, “Stereoselective synthesis of new rac-quercitols containing hydroxymethyl groups as glucosidase inhibitors” (Bioorg Med Chem Lett, 2018)

Experiments:
[1] = tested on: Saccharomyces cerevisiae; assay: Inhibition of Saccharomyces cerevisiae alpha-glucosidase at 10 uM using 4-nitrophenyl D-glucopyranoside as substrate after 3 mins by UV/Vis spectrophotometric method relative to control
In short: (§1)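 Compounds were tested at 10, 20, 25, 45, 80, 120 and 180 µM, with percent enzyme inhibition reported at each level. Acarbose served as the positive control. The study ran four experiments per compound, each in triplicate, and reports mean ± S.D. IC50 is the concentration giving 50% inhibition of enzyme activity under the assay conditions, taken from this concentration series.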

[2] = tested on: Saccharomyces cerevisiae; assay: Inhibition of Saccharomyces cerevisiae alpha-glucosidase at 20 uM using 4-nitrophenyl D-glucopyranoside as substrate after 3 mins by UV/Vis spectrophotometric method relative to control; in short: as §1
[3] = tested on: Saccharomyces cerevisiae; assay: Inhibition of Saccharomyces cerevisiae alpha-glucosidase at 25 uM using 4-nitrophenyl D-glucopyranoside as substrate after 3 mins by UV/Vis spectrophotometric method relative to control; in short: as §1
[4] = tested on: Saccharomyces cerevisiae; assay: Inhibition of Saccharomyces cerevisiae alpha-glucosidase at 45 uM using 4-nitrophenyl D-glucopyranoside as substrate after 3 mins by UV/Vis spectrophotometric method relative to control; in short: as §1
[5] = tested on: Saccharomyces cerevisiae; assay: Inhibition of Saccharomyces cerevisiae alpha-glucosidase at 80 uM using 4-nitrophenyl D-glucopyranoside as substrate after 3 mins by UV/Vis spectrophotometric method relative to control; in short: as §1
[6] = tested on: Saccharomyces cerevisiae; assay: Inhibition of Saccharomyces cerevisiae alpha-glucosidase at 120 uM using 4-nitrophenyl D-glucopyranoside as substrate after 3 mins by UV/Vis spectrophotometric method relative to control; in short: as §1
[7] = tested on: Saccharomyces cerevisiae; assay: Inhibition of Saccharomyces cerevisiae alpha-glucosidase at 180 uM using 4-nitrophenyl D-glucopyranoside as substrate after 3 mins by UV/Vis spectrophotometric method relative to control; in short: as §1
[8] = tested on: Prunus dulcis; assay: Inhibition of almond beta-glucosidase at 10 uM using p-nitrophenyl D-glucopyranoside as substrate after 3 mins by UV/Vis spectrophotometric method relative to control; in short: as §1
[9] = tested on: Prunus dulcis; assay: Inhibition of almond beta-glucosidase at 20 uM using p-nitrophenyl D-glucopyranoside as substrate after 3 mins by UV/Vis spectrophotometric method relative to control; in short: as §1
[10] = tested on: Prunus dulcis; assay: Inhibition of almond beta-glucosidase at 25 uM using p-nitrophenyl D-glucopyranoside as substrate after 3 mins by UV/Vis spectrophotometric method relative to control; in short: as §1
[11] = tested on: Prunus dulcis; assay: Inhibition of almond beta-glucosidase at 45 uM using p-nitrophenyl D-glucopyranoside as substrate after 3 mins by UV/Vis spectrophotometric method relative to control; in short: as §1
[12] = tested on: Prunus dulcis; assay: Inhibition of almond beta-glucosidase at 80 uM using p-nitrophenyl D-glucopyranoside as substrate after 3 mins by UV/Vis spectrophotometric method relative to control; in short: as §1
[13] = tested on: Prunus dulcis; assay: Inhibition of almond beta-glucosidase at 120 uM using p-nitrophenyl D-glucopyranoside as substrate after 3 mins by UV/Vis spectrophotometric method relative to control; in short: as §1
[14] = tested on: Prunus dulcis; assay: Inhibition of almond beta-glucosidase at 180 uM using p-nitrophenyl D-glucopyranoside as substrate after 3 mins by UV/Vis spectrophotometric method relative to control; in short: as §1
[15] = Inhibition of almond beta-glucosidase using p-nitrophenyl D-glucopyranoside as substrate after 3 mins by UV/Vis spectrophotometric method; set-up: species or system Prunus dulcis; in short: as §1
[16] = Inhibition of Saccharomyces cerevisiae alpha-glucosidase using 4-nitrophenyl D-glucopyranoside as substrate after 3 mins by UV/Vis spectrophotometric method; in short: as §1

Row | SMILES | inhibition [1] [%] | inhibition [2] [%] | inhibition [3] [%] | inhibition [4] [%] | inhibition [5] [%] | inhibition [6] [%] | inhibition [7] [%] | inhibition [8] [%] | inhibition [9] [%] | inhibition [10] [%] | inhibition [11] [%] | inhibition [12] [%] | inhibition [13] [%] | inhibition [14] [%] | IC50 [15] [µM] | IC50 [16] [µM]
1 | OC[C@H]1C[C@@H](O)[C@H](O)[C@H](O)[C@H]1CO | 15.8 | 18.8 | 19.4 | 19.9 | 21.4 | 37.6 | 42.2 | 3.4 | 27.8 | 28.4 | 30.4 | 31.8 | 32.1 | 33.3 |  | 
2 | OC[C@H]1C[C@H](O)[C@H](O)[C@H](O)[C@H]1CO | 2 | 6 | 14 | 19 | 20 | 22 | 25 | 18 | 20.4 | 29 | 34.3 | 37.5 | 42.7 | 51.8 | 198 | 
3 | C[C@H]1O[C@H](O[C@H]2[C@H](O)[C@@H](O)[C@@H](O[C@H]3[C@H](O)[C@@H](O)C(O)O[C@@H]3CO)O[C@@H]2CO)[C@H](O)[C@@H](O)[C@@H]1N[C@H]1C=C(CO)[C@@H](O)[C@H](O)[C@H]1O (some centres undefined) [ACARBOSE] | 22 | 30 | 33 | 46 | 60 | 63 | 74 | 17 | 25 | 29 | 39 | 52 | 60 | 66 | 57.8 | 52.5
4 | OC[C@H]1C[C@H](O)[C@@H](O)[C@@H](O)[C@H]1CO | 10 | 13 | 19 | 21 | 31 | 40 | 42 | 2.2 | 4.98 | 12.7 | 13.7 | 19.1 | 20.2 | 30.8 |  | 
